In ChEMBL document CHEMBL3259559, “Design, synthesis and preliminary evaluation of α-sulfonyl γ-(glycinyl-amino)proline peptidomimetics as matrix metalloproteinase inhibitors” (Bioorg Med Chem, 2014):
pIC50: −log10 of the molar value.

Assays:
[1] = molecular target: T1, 72 kDa type IV collagenase (Homo sapiens, UniProt P08253); assay: Inhibition of MMP2 (unknown origin) using succinylated gelatin as substrate preincubated for 10 mins before substrate addition measured after 30 mins by spectrophotometry
Method in brief: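 Purified MMP-2 (gelatinase A) and inhibitor in 50 mmol/L sodium borate pH 8.5, preincubated 10 min at 37 °C. Succinylated gelatin then added for 30 min at 37 °C, followed by 0.03% TNBS for 20 min; OD read at 450 nm. IC₅₀ as mean with SD of three experiments.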

Aminopeptidase N = molecular target: T2, Aminopeptidase N (Sus scrofa, UniProt P15145); assay: Inhibition of pig kidney microsomal APN using L-Leu-p-nitroanilide as substrate preincubated for 5 mins before substrate addition measured after 30 mins by spectrophotometry
T2 sequence (P15145 whole entry): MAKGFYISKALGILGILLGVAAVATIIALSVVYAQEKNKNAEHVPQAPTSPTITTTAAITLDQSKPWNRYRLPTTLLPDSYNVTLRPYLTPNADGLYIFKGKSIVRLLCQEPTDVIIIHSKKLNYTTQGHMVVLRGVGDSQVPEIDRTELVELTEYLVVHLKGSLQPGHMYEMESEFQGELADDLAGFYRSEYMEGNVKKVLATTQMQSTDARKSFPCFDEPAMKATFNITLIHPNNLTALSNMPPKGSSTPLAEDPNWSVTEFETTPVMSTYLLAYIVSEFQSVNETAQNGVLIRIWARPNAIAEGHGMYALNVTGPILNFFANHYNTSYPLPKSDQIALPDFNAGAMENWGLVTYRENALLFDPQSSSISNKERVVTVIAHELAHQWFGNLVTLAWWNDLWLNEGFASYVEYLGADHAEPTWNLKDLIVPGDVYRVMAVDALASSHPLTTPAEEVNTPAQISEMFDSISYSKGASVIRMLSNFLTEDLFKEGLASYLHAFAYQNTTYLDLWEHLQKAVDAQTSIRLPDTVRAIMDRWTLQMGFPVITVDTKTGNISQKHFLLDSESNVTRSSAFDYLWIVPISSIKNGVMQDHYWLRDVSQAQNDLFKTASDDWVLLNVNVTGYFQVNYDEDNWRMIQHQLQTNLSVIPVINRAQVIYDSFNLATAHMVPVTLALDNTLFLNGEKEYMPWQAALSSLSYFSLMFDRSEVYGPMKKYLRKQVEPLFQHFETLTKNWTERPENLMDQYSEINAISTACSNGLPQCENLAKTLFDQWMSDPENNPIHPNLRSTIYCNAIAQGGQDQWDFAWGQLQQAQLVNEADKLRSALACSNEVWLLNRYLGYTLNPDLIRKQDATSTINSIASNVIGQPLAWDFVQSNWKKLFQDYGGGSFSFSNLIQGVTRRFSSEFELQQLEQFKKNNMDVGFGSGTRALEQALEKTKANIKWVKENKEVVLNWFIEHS

Histone deacetylase = assay: Inhibition of HDAC in human HeLa nuclear extract using Boc-Lys (acetyl)-AMC as fluorogenic substrate after 30 mins by spectrophotometry; type: protein assay
[2] = molecular target: T1, 72 kDa type IV collagenase; assay: Inhibition of MMP2 in human SKOV3 cell suspension using succinylated gelatin as substrate preincubated for 10 mins before substrate addition measured after 30 mins by spectrophotometry; design: species or system SK-OV-3
Method in brief: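 Enzyme source was SKOV-3 cells suspended in PBS, 1 × 10⁵/well, incubated with inhibitor in 50 mmol/L sodium borate pH 8.5 for 10 min at 37 °C. Succinylated gelatin added for 30 min at 37 °C, then 0.03% TNBS for 20 min; absorbance at 450 nm. IC₅₀ as mean with SD of three experiments.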

HL-60 = assay: Antiproliferative activity against human HL60 cells after 48 hrs by MTT assay; type: functional, cell-based; details: HL-60, 48 h
Method in brief: (§1)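 Cells kept in RPMI1640 with 10% FBS at 37 °C, 5% CO₂; seeded 10,000/well, grown 4 h, then exposed to graded compound concentrations for 48 h. 0.5% MTT added for 4 h, formazan dissolved in DMSO 15 min. IC₅₀ as mean with SD of triplicate experiments.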

A549 = assay: Antiproliferative activity against human A549 cells after 48 hrs by MTT assay; type: functional, cell-based; details: A549, 48 h; method in brief: as §1
SK-OV-3 = assay: Antiproliferative activity against human SKOV3 cells after 48 hrs by MTT assay; type: functional, cell-based; details: SK-OV-3, 48 h; method in brief: as §1

T1 sequence (P08253 whole entry): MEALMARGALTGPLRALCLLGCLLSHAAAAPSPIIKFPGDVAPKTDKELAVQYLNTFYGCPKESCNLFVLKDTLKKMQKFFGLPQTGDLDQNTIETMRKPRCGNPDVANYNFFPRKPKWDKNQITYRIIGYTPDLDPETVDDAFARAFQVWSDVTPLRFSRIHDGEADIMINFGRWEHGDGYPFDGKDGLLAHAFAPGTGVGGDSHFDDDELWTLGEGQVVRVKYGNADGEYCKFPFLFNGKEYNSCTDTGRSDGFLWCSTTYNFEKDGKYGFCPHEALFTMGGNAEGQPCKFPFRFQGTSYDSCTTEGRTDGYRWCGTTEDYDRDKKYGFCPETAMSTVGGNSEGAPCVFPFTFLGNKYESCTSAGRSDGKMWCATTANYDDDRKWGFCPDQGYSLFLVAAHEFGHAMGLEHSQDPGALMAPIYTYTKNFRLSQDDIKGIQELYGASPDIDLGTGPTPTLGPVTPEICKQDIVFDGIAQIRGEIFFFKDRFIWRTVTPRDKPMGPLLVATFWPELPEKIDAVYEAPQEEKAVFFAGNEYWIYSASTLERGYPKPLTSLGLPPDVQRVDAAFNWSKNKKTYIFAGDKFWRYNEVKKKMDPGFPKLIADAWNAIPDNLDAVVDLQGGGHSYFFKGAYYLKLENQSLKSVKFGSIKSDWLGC

Row | SMILES | pIC50 [1] | pIC50 (Aminopeptidase N) | IC50 (Histone deacetylase) | pIC50 [2] | pIC50 (HL-60) | pIC50 (A549) | pIC50 (SK-OV-3)
1 | C[C@H](N)C(=O)NCC(=O)N[C@H]1C[C@@H](C(=O)NO)N(S(=O)(=O)c2ccccc2)C1.Cl | 5.13 | < 4.00 | > 100 µM | – | – | – | –
2 | CC(C)[C@H](N)C(=O)NCC(=O)N[C@H]1C[C@@H](C(=O)NO)N(S(=O)(=O)c2ccccc2)C1.Cl | 5.24 | < 4.00 | > 100 µM | – | – | – | –
3 | CC[C@H](C)[C@H](N)C(=O)NCC(=O)N[C@H]1C[C@@H](C(=O)NO)N(S(=O)(=O)c2ccccc2)C1.Cl | 5.28 | < 4.00 | > 100 µM | – | – | – | –
4 | Cl.N[C@@H](Cc1ccccc1)C(=O)NCC(=O)N[C@H]1C[C@@H](C(=O)NO)N(S(=O)(=O)c2ccccc2)C1 | 5.68 | 4.02 | > 100 µM | – | – | – | –
5 | CSCC[C@H](N)C(=O)NCC(=O)N[C@H]1C[C@@H](C(=O)NO)N(S(=O)(=O)c2ccccc2)C1.Cl | 5.63 | < 4.00 | > 100 µM | – | – | – | –
6 | Cc1ccc(S(=O)(=O)N2C[C@@H](NC(=O)CNC(=O)[C@H](C)N)C[C@H]2C(=O)NO)cc1.Cl | 5.36 | < 4.00 | > 100 µM | – | – | – | –
7 | Cc1ccc(S(=O)(=O)N2C[C@@H](NC(=O)CNC(=O)[C@@H](N)C(C)C)C[C@H]2C(=O)NO)cc1.Cl | 5.53 | 4.02 | > 100 µM | – | – | – | –
8 | CC[C@H](C)[C@H](N)C(=O)NCC(=O)N[C@H]1C[C@@H](C(=O)NO)N(S(=O)(=O)c2ccc(C)cc2)C1.Cl | 5.69 | 4.03 | > 100 µM | – | – | – | –
9 | COc1ccc(S(=O)(=O)N2C[C@@H](NC(=O)CNC(=O)[C@H](C)N)C[C@H]2C(=O)NO)cc1.Cl | 5.38 | < 4.00 | > 100 µM | – | – | – | –
10 | COc1ccc(S(=O)(=O)N2C[C@@H](NC(=O)CNC(=O)[C@@H](N)C(C)C)C[C@H]2C(=O)NO)cc1.Cl | 5.57 | 4.04 | > 100 µM | – | – | – | –
11 | CC[C@H](C)[C@H](N)C(=O)NCC(=O)N[C@H]1C[C@@H](C(=O)NO)N(S(=O)(=O)c2ccc(OC)cc2)C1.Cl | 5.71 | 4.05 | > 100 µM | – | – | – | –
12 | C[C@H](N)C(=O)NCC(=O)N[C@H]1C[C@@H](C(=O)NO)N(S(=O)(=O)c2ccc(Cl)cc2)C1.Cl | 5.47 | < 4.00 | > 100 µM | – | – | – | –
13 | COc1ccc(/C=C/C(=O)N2C[C@@H](NC(=O)c3cccnc3)C[C@H]2C(=O)NO)cc1OC | 6.02 | < 4.00 | > 100 µM | 4.36 | < 3.00 | < 3.00 | 3.16
14 | CC(C)C[C@H](NC(=O)[C@@H](O)[C@H](N)Cc1ccccc1)C(=O)O [UBENIMEX] | < 4.00 | – | – | – | – | – | –

The remaining compounds from weak to strong by pIC50 [1], led by results:

Row | pIC50 [1] | pIC50 (Aminopeptidase N) | IC50 (Histone deacetylase) | pIC50 [2] | pIC50 (HL-60) | pIC50 (A549) | pIC50 (SK-OV-3) | SMILES
15 | 5.74 | 4.10 | > 100 µM | – | – | – | – | CC(C)[C@H](N)C(=O)NCC(=O)N[C@H]1C[C@@H](C(=O)NO)N(S(=O)(=O)c2ccc(Cl)cc2)C1.Cl
16 | 5.82 | 4.08 | > 100 µM | – | – | – | – | CC(C)C[C@H](N)C(=O)NCC(=O)N[C@H]1C[C@@H](C(=O)NO)N(S(=O)(=O)c2ccccc2)C1.Cl
17 | 5.89 | 4.06 | > 100 µM | – | – | – | – | CC[C@H](C)[C@H](N)C(=O)NCC(=O)N[C@H]1C[C@@H](C(=O)NO)N(S(=O)(=O)c2ccc(Cl)cc2)C1.Cl
18 | 5.99 | < 4.00 | > 100 µM | – | – | – | – | CSCC[C@H](N)C(=O)NCC(=O)N[C@H]1C[C@@H](C(=O)NO)N(S(=O)(=O)c2ccc(C)cc2)C1.Cl
19 | 6.01 | 4.06 | > 100 µM | – | – | – | – | Cc1ccc(S(=O)(=O)N2C[C@@H](NC(=O)CNC(=O)[C@@H](N)Cc3ccccc3)C[C@H]2C(=O)NO)cc1.Cl
20 | 6.06 | 4.12 | > 100 µM | 4.42 | – | – | – | Cc1ccc(S(=O)(=O)N2C[C@@H](NC(=O)CNC(=O)[C@@H](N)CC(C)C)C[C@H]2C(=O)NO)cc1.Cl
21 | 6.12 | < 4.00 | > 100 µM | 4.45 | – | – | – | COc1ccc(S(=O)(=O)N2C[C@@H](NC(=O)CNC(=O)[C@@H](N)CCSC)C[C@H]2C(=O)NO)cc1.Cl
22 | 6.14 | 4.03 | > 100 µM | 4.50 | – | – | – | COc1ccc(S(=O)(=O)N2C[C@@H](NC(=O)CNC(=O)[C@@H](N)Cc3ccccc3)C[C@H]2C(=O)NO)cc1.Cl
23 | 6.28 | 4.08 | > 100 µM | 4.53 | – | – | – | COc1ccc(S(=O)(=O)N2C[C@@H](NC(=O)CNC(=O)[C@@H](N)CC(C)C)C[C@H]2C(=O)NO)cc1.Cl
24 | 6.34 | 4.02 | > 100 µM | 4.58 | < 3.00 | < 3.00 | 3.49 | CSCC[C@H](N)C(=O)NCC(=O)N[C@H]1C[C@@H](C(=O)NO)N(S(=O)(=O)c2ccc(Cl)cc2)C1.Cl
25 | 6.37 | 4.05 | > 100 µM | 4.61 | < 3.00 | < 3.00 | 3.54 | Cl.N[C@@H](Cc1ccccc1)C(=O)NCC(=O)N[C@H]1C[C@@H](C(=O)NO)N(S(=O)(=O)c2ccc(Cl)cc2)C1
26 | 6.57 | 4.14 | > 100 µM | 4.73 | < 3.00 | < 3.00 | 3.71 | CC(C)C[C@H](N)C(=O)NCC(=O)N[C@H]1C[C@@H](C(=O)NO)N(S(=O)(=O)c2ccc(Cl)cc2)C1.Cl
